Test results as given in ChEMBL document CHEMBL1139875, “Discovery of 4-aminobutyric acid derivatives possessing anticonvulsant and antinociceptive activities: a hybrid pharmacophore approach” (2007).
The source made the active and inactive calls. The calls are words filed in the database; no cut-off is given here.

How the values were obtained:
Rattus norvegicus [1] = experiment: Anti-cold allodynia effect in Sprague-Dawley rat SNL model assessed as duration of paw withdrawal 100 mg/kg, ip after 2 hrs; assay type: functional; conditions: route intraperitoneal
How it was run: (§1)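 Left L5 spinal nerve ligation under pentobarbital (65 mg/kg i.p.). Allodynic rats dosed i.p. 100 mg/kg, vehicle 30% v/v PEG 400 in water. Acetone (100-200 µL) misted onto midplantar affected paw after 10 min acclimatization; paw withdrawal duration, mean of three samples at least 3 min apart; n = 4 rats.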

Rattus norvegicus [2] = experiment: Effect on spontaneous pain in Sprague-Dawley rat SNL model assessed as duration of paw withdrawal at 100 mg/kg, ip after 2 hrs; assay type: functional; conditions: route intraperitoneal
How it was run: (§2)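 Rats underwent left L5 spinal nerve ligation (Kim and Chung) under i.p. pentobarbital (65 mg/kg). Spontaneous pain is recorded for 5 min after 10 min acclimatization, as cumulative duration the ipsilateral paw is lifted, excluding locomotor lifts. Dosing is 100 mg/kg i.p. in 30% v/v PEG 400/water, with testing at 0.5–2.5 h. Four rats, mean ± SEM versus predrug, one-way ANOVA with Bonferroni.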

Rattus norvegicus [3] = experiment: Anti-cold allodynia effect in Sprague-Dawley rat SNL model assessed as duration of paw withdrawal 100 mg/kg, ip after 2.5 hrs; assay type: functional; conditions: route intraperitoneal; how it was run: as §1
Rattus norvegicus [4] = experiment: Effect on spontaneous pain in Sprague-Dawley rat CCI model assessed as duration of paw withdrawal at 100 mg/kg, ip after 2.5 hrs; assay type: functional; conditions: route intraperitoneal
How it was run: (§3)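 Unilateral CCI of sciatic nerve (Bennett and Xie) in Sprague-Dawley rats under i.p. pentobarbital sodium (65 mg/kg). Spontaneous pain is scored over 5 min after 10 min acclimatization, as cumulative time the ipsilateral paw is held off the floor. Paw lifts from locomotion or repositioning are excluded. Drug is given at 100 mg/kg i.p. with 30% v/v PEG 400 vehicle. Mean ± SEM, n = 4, compared with predrug by ANOVA/Bonferroni.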

Rattus norvegicus [5] = species: Rattus norvegicus; experiment: Anti-dynamic allodynic effect in Sprague-Dawley rat CCI model assessed as latency to paw withdrawal after 1 hr; assay type: functional
How it was run: (§4)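 Rats with sciatic nerve chronic constriction injury (pentobarbital 65 mg/kg i.p. anaesthesia), baseline and day 9 testing, then drug per randomization table. After 10 min acclimatization, affected plantar surface stroked mildly with a cotton-bud; paw lift recorded. n = 4; retested 0.5-2.5 h post-dose.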

Rattus norvegicus [6] = experiment: Effect on spontaneous pain in Sprague-Dawley rat CCI model assessed as duration of paw withdrawal at 100 mg/kg, ip after 1 hr; assay type: functional; conditions: route intraperitoneal
How it was run: (§5)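 CCI rats (n = 4) dosed 100 mg/kg i.p. (vehicle 30% v/v PEG 400 in water). After 10 min acclimatization in a cage 5 cm above ground, cumulative time the ipsilateral paw was held off the floor over 5 min recorded, excluding locomotion lifts. Mean ± SEM; ANOVA/Bonferroni versus predrug.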

Rattus norvegicus [7] = experiment: Antihyperalgesic effects in Sprague-Dawley rat CCI model assessed as duration of paw withdrawal at 100 mg/kg, ip after 1 hr; assay type: functional; conditions: route intraperitoneal
Mus musculus = experiment: Neurotoxicity in Swiss Albino mouse at 300 mg/kg, ip after 4 hrs by rotarod test; assay type: functional, organism-based; parameters: dose 300 mg/kg
How it was run: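 Swiss mice (20-25 g) are trained on an accelerating rotorod (10 rpm, 3.2 cm rod), then injected i.p. at 30, 100 or 300 mg/kg, with three per group. Neurotoxicity means failure to keep equilibrium for at least 1 min in each of three trials, checked at 0.5 and 4 h. The value reported is the minimum dose affecting half or more of the mice.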

Rattus norvegicus [8] = species: Rattus norvegicus; experiment: Anti-dynamic allodynic effect in Sprague-Dawley rat CCI model assessed as latency to paw withdrawal after 2.5 hr; assay type: functional; how it was run: as §4
Rattus norvegicus [9] = experiment: Antihyperalgesic effects in Sprague-Dawley rat CCI model assessed as duration of paw withdrawal at 100 mg/kg, ip after 0.5 hr; assay type: functional; conditions: route intraperitoneal
Rattus norvegicus [10] = experiment: Effect on spontaneous pain in Sprague-Dawley rat CCI model assessed as duration of paw withdrawal at 100 mg/kg, ip after 0.5 hr; assay type: functional; conditions: route intraperitoneal; how it was run: as §5
Rattus norvegicus [11] = experiment: Antihyperalgesic effects in Sprague-Dawley rat SNL model assessed as duration of paw withdrawal at 100 mg/kg, ip after 1.5 hrs, ip; assay type: functional; conditions: route intraperitoneal
How it was run: (§6)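 L5 SNL rats (n = 4), dosed 100 mg/kg i.p. (vehicle 30% v/v PEG 400 in water). Pin-prick to midplantar ipsilateral left hindpaw; withdrawal duration, mean of three responses; ≥2 s defined abnormal. Mean ± SEM; one-way ANOVA with Bonferroni versus predrug.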

Rattus norvegicus [12] = experiment: Antihyperalgesic effects in Sprague-Dawley rat CCI model assessed as duration of paw withdrawal at 100 mg/kg, ip after 2 hrs; assay type: functional; conditions: route intraperitoneal
Rattus norvegicus [13] = species: Rattus norvegicus; experiment: Anti-dynamic allodynic effect in Sprague-Dawley rat CCI model assessed as latency to paw withdrawal after 2 hr; assay type: functional; how it was run: as §4
Rattus norvegicus [14] = experiment: Effect on spontaneous pain in Sprague-Dawley rat SNL model assessed as duration of paw withdrawal at 100 mg/kg, ip after 0.5 hr; assay type: functional; conditions: route intraperitoneal; how it was run: as §2
Rattus norvegicus [15] = experiment: Effect on spontaneous pain in Sprague-Dawley rat CCI model assessed as duration of paw withdrawal at 100 mg/kg, ip after 1.5 hrs; assay type: functional; conditions: route intraperitoneal; how it was run: as §3
Rattus norvegicus [16] = experiment: Antihyperalgesic effects in Sprague-Dawley rat SNL model assessed as duration of paw withdrawal at 100 mg/kg, ip after 0.5 hr, ip; assay type: functional; conditions: route intraperitoneal; how it was run: as §6
Rattus norvegicus [17] = species: Rattus norvegicus; experiment: Anti-dynamic allodynic effect in Sprague-Dawley rat CCI model assessed as latency to paw withdrawal after 0.5 hr; assay type: functional; how it was run: as §4
Rattus norvegicus [18] = experiment: Effect on spontaneous pain in Sprague-Dawley rat SNL model assessed as duration of paw withdrawal at 100 mg/kg, ip after 2.5 hrs; assay type: functional; conditions: route intraperitoneal; how it was run: as §2
Rattus norvegicus [19] = experiment: Antihyperalgesic effects in Sprague-Dawley rat SNL model assessed as duration of paw withdrawal at 100 mg/kg, ip after 2.5 hrs, ip; assay type: functional; conditions: route intraperitoneal; how it was run: as §6
Rattus norvegicus [20] = experiment: Antihyperalgesic effects in Sprague-Dawley rat CCI model assessed as duration of paw withdrawal at 100 mg/kg, ip after 2.5 hrs; assay type: functional; conditions: route intraperitoneal
Rattus norvegicus [21] = experiment: Antihyperalgesic effects in Sprague-Dawley rat SNL model assessed as duration of paw withdrawal at 100 mg/kg, ip after 1 hr, ip; assay type: functional; conditions: route intraperitoneal; how it was run: as §6
Rattus norvegicus [22] = experiment: Effect on spontaneous pain in Sprague-Dawley rat CCI model assessed as duration of paw withdrawal at 100 mg/kg, ip after 2 hrs; assay type: functional; conditions: route intraperitoneal; how it was run: as §3
Rattus norvegicus [23] = experiment: Antihyperalgesic effects in Sprague-Dawley rat CCI model assessed as duration of paw withdrawal at 100 mg/kg, ip after 1.5 hrs; assay type: functional; conditions: route intraperitoneal
Rattus norvegicus [24] = species: Rattus norvegicus; experiment: Anti-dynamic allodynic effect in Sprague-Dawley rat CCI model assessed as latency to paw withdrawal after 1.5 hr; assay type: functional; how it was run: as §4
Rattus norvegicus [25] = experiment: Anti-cold allodynia effect in Sprague-Dawley rat CCI model assessed as duration of paw withdrawal 100 mg/kg, ip after 2 hr; assay type: functional; conditions: route intraperitoneal
How it was run: (§7)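 CCI by sciatic nerve ligation under pentobarbital (65 mg/kg i.p.). Rats tested at baseline and 9 days post-surgery; those with allodynia dosed i.p. 100 mg/kg, vehicle 30% v/v PEG 400 in water. Acetone (100-200 µL) misted on midplantar affected paw; withdrawal duration recorded, three samples averaged, at least 3 min apart; n = 4.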

Rattus norvegicus [26] = experiment: Anti-cold allodynia effect in Sprague-Dawley rat CCI model assessed as duration of paw withdrawal at 100 mg/kg, ip after 0.5 hr; assay type: functional; conditions: route intraperitoneal; how it was run: as §7

| SMILES | Activity (Rattus norvegicus [1]) [s] | Activity (Rattus norvegicus [4]) [s] | Activity (Rattus norvegicus [5]) [s] | Activity (Rattus norvegicus [6]) [s] | Activity (Rattus norvegicus [7]) [s] | Activity (Rattus norvegicus [8]) [s] | Activity (Rattus norvegicus [9]) [s] | Activity (Rattus norvegicus [10]) [s] | Activity (Rattus norvegicus [11]) [s] | Activity (Rattus norvegicus [12]) [s] | Activity (Rattus norvegicus [13]) [s] | Activity (Rattus norvegicus [15]) [s] | Activity (Rattus norvegicus [16]) [s] | Activity (Rattus norvegicus [17]) [s] | Activity (Rattus norvegicus [19]) [s] | Activity (Rattus norvegicus [20]) [s] | Activity (Rattus norvegicus [21]) [s] | Activity (Rattus norvegicus [22]) [s] | Activity (Rattus norvegicus [23]) [s] | Activity (Rattus norvegicus [24]) [s] | also measured |
| --- | --- | --- | --- | --- | --- | --- | --- | --- | --- | --- | --- | --- | --- | --- | --- | --- | --- | --- | --- | --- | --- |
| O=C(O)CCCNC(=O)N/N=C1\C(=O)Nc2ccccc21 | 17.1 | 20.2 | 12.4 | 34.9 | 4.9 | 0.8 | 10.8 | 38.6 | 45.7 | 5 | 8.4 | 21.6 | 4.7 | 14.5 | 18.7 | 27.8 | 9.6 | 20.6 | 8.8 | 15.5 | Activity (Rattus norvegicus [2]): 0.7 s; Activity (Rattus norvegicus [3]): 41.2 s; Activity (Mus musculus): Active; Activity (Rattus norvegicus [14]): 1.2 s; Activity (Rattus norvegicus [18]): 9.8 s |
| Nc1nnc(-c2cccc(Cl)c2Cl)c(N)n1 [LAMOTRIGINE] | 17.3 | 67.8 | 1.3 | 79 | 36.7 | 1 | 36.2 | 69.2 | 10.1 | 33.7 | 0.9 | 76.9 | 22.5 | 5.7 | 17.3 | 29.8 | 8.2 | 71.2 | 35.7 | 0.9 | Activity (Rattus norvegicus [25]): 29.9 s; Activity (Rattus norvegicus [2]): 22.9 s; Activity (Rattus norvegicus [3]): 18.4 s; Activity (Rattus norvegicus [14]): 15.6 s; Activity (Rattus norvegicus [18]): 24.4 s; Activity (Rattus norvegicus [26]): 53.7 s |
| CN(C)c1ccc(/C=N/NC(=O)NCCCC(=O)O)cc1 | – | 5.2 | 10.9 | 48.8 | 13.1 | 8.4 | 17.4 | 47.2 | 5.5 | 5.8 | 8.2 | 38.2 | 4.7 | 10.9 | 5.8 | 4.8 | 5.8 | 11.9 | 9.7 | 10.3 | Activity (Rattus norvegicus [25]): 17.9 s; Activity (Rattus norvegicus [2]): 29.2 s; Activity (Mus musculus): inactive; Activity (Rattus norvegicus [14]): 12.4 s; Activity (Rattus norvegicus [18]): 43 s; Activity (Rattus norvegicus [26]): 28.1 s |
| NC(=O)N1c2ccccc2C=Cc2ccccc21 [CARBAMAZEPINE] | 19.4 | 76.9 | 3.7 | 17.8 | 15.7 | 3.8 | 13.3 | 24.6 | 6.6 | 21.7 | 3.4 | 32.8 | 11.1 | 2.7 | 5.8 | 24 | 5.2 | 67.4 | 22.9 | 4.9 | Activity (Rattus norvegicus [25]): 27.8 s; Activity (Rattus norvegicus [2]): 85.4 s; Activity (Rattus norvegicus [3]): 20.6 s; Activity (Rattus norvegicus [14]): 14.6 s; Activity (Rattus norvegicus [18]): 94.9 s; Activity (Rattus norvegicus [26]): 12.8 s |
| O=C(O)CCCNC(=O)N/N=C/c1ccccc1O | 25.4 | 7.3 | 13.5 | 19.3 | 7.7 | 13.1 | 7.5 | 10.5 | 10.6 | 4.1 | 14.6 | 23.7 | 17.6 | 13.6 | 17.3 | 7.3 | 17.3 | 11.2 | 4.4 | 11.1 | Activity (Rattus norvegicus [25]): 13.7 s; Activity (Rattus norvegicus [3]): 28.5 s; Activity (Mus musculus): Active; Activity (Rattus norvegicus [26]): 31.3 s |
